Reference: ChEMBL document CHEMBL1126689, “Novel heterocyclic analogues of the new potent class of calcium entry blockers: 1-[[4-(aminoalkoxy)phenyl]sulfonyl]indolizines” (J Med Chem, 1993)

Tests used:
[1] = Inhibitory concentration of [3H]- nitrendipine binding against guinea pig cerebral cortex membrane; assay type: functional, tissue-based, Cavia porcellus
Method in brief: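 Guinea pig cerebral cortex membranes (washed pellets, stored in liquid nitrogen), 200 μg protein, incubated under sodium light for 90 min at 25 °C in 50 mmol Tris-HCl pH 7.4 with 0.5 nmol [3H]nitrendipine and various compound concentrations (DMSO). Filtration and scintillation counting; 1 μM nifedipine defined specific binding.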

[2] = species: Rattus norvegicus; assay: Inhibition of [Ca2+] induced contraction of K+ depolarized rat aorta by 50%; assay type: functional
Method in brief: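 Spirally cut thoracic aorta strips from male Wistar rats were held in modified Krebs solution at 37 °C, gassed with 95% O2/5% CO2. Ca2+-induced contraction was measured after K+ depolarization. The value is the molar concentration blocking contraction by 50%, given as mean ± SE of 3–6 determinations.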

[3] = species: Cavia porcellus; assay: Inhibition of [3H]nitrendipine binding to L-type calcium channel of guinea pig cerebral cortex membrane at 10e-5 M; assay type: functional, tissue-based
[4] = species: Cavia porcellus; assay: Stimulatory concentration of [3H]nitrendipine binding to L-type calcium channel of guinea pig cerebral cortex membrane at 10e-6 M; assay type: functional, tissue-based
[5] = species: Cavia porcellus; assay: Molar concentration needed to […] by 50% of maximal stimulation; assay type: functional

| IC50 [1] [nM] | IC50 [2] [nM] | inhibition [3] [%] | Stimulation [4] [%] | IC50 [5] [nM] | Compound |
| --- | --- | --- | --- | --- | --- |
| 0.28 | 1.9 |  |  |  | COc1cc(CCN(C)CCCOc2ccc(S(=O)(=O)c3c(C(C)C)c4ccccc4n3C)cc2)cc(OC)c1OC |
| 1 | 3.7 |  |  |  | COc1ccc(CN(C)CCCOc2ccc(S(=O)(=O)c3c(C(C)C)n(C)c4ccccc34)cc2)cc1OC |
|  | 5060 | 6 |  |  | CCCCN(CCCC)CCCOc1ccc(S(=O)(=O)c2c[nH]nc2C(C)C)cc1 |
| 0.072 | 3.7 |  |  |  | COc1ccc(CCN(C)CCCOc2ccc(S(=O)(=O)c3c(C(C)C)c4ccccc4n3C)cc2)cc1OC |
| 0.99 | 13.3 |  |  |  | CCCCN(CCCC)CCCOc1ccc(S(=O)(=O)c2c(C(C)C)cc3ccccn23)cc1 |
| 94 | 198 |  |  |  | CCCCN(CCCC)CCCOc1ccc(S(=O)(=O)c2cc3ccccc3nc2C(C)C)cc1 |
| 0.61 |  |  |  |  | COc1ccc(CCN(C)CCCOc2ccc(S(=O)(=O)c3c(C(C)C)cn4ccccc34)cc2)cc1OC [FANTOFARONE] |
| 1.9 | 14.3 |  |  |  | COc1ccc(CN(C)CCCOc2ccc(S(=O)(=O)c3c(C(C)C)oc4ccccc34)cc2)cc1OC |
| 10.9 | 19.1 |  |  |  | COc1ccc(CCN(C)CCCOc2ccc(S(=O)(=O)c3c(C(C)C)[nH]c4ccccc34)cc2)cc1OC |
| 110 | 55.1 |  |  |  | CCCCN(CCCC)CCCOc1ccc(S(=O)(=O)c2c(C(C)C)[nH]c3ccccc23)cc1 |
| 11 | 24.1 |  |  |  | CCCCN(CCCC)CCCOc1ccc(S(=O)(=O)c2c(C(C)C)n(C)c3ccccc23)cc1 |
|  | 84.2 |  |  |  | COc1ccc(CCN(C)CCCOc2ccc(S(=O)(=O)c3ccoc3C(C)C)cc2)cc1OC |
| 186 | 119 |  |  |  | CCCCN(CCCC)CCCOc1ccc(S(=O)(=O)c2ccoc2C(C)C)cc1 |
| 0.59 | 5.8 |  |  |  | COc1cc(CCN(C)CCCOc2ccc(S(=O)(=O)c3c(C(C)C)oc4ccccc34)cc2)cc(OC)c1OC |
|  | 31.1 |  |  |  | CCCCN(CCCC)CCCOc1ccc(S(=O)(=O)c2c(C(C)C)nn3ccccc23)cc1 |
| 7.9 | 227 |  |  |  | CCCCc1oc2ccccc2c1S(=O)(=O)c1ccc(OCCCN(C)CCc2ccc(OC)c(OC)c2)cc1 |
|  | 1720 |  | 38 |  | COc1ccc(CCN(C)CCCOc2ccc(S(=O)(=O)c3c[nH]nc3C(C)C)cc2)cc1OC |

| IC50 [1] [nM] | IC50 [2] [nM] | inhibition [3] [%] | Stimulation [4] [%] | IC50 [5] [nM] | Compound |
| --- | --- | --- | --- | --- | --- |
| 244 | 235 |  |  |  | CC(C)c1occc1S(=O)(=O)c1ccc(OCCCNC(C)(C)C)cc1 |
| 116 | 99.3 |  |  |  | CC(C)c1c(S(=O)(=O)c2ccc(OCCCNC(C)(C)C)cc2)c2ccccc2n1C |
| 0.65 | 20.2 |  |  |  | COc1ccc(CCN(C)CCCOc2ccc(S(=O)(=O)c3c(C(C)C)oc4ccccc34)cc2)cc1OC |
| 0.22 | 5.9 |  |  |  | COc1ccc(CCN(C)CCCOc2ccc(S(=O)(=O)c3c(C(C)C)cc4ccccn34)cc2)cc1OC |
| 1.1 | 4.3 |  |  |  | COc1ccc(CCN(C)CCCOc2ccc(S(=O)(=O)c3c(C(C)C)n(C)c4ccccc34)cc2)cc1OC |
| 181 | 370 |  |  |  | CC(C)c1nc2ccccc2cc1S(=O)(=O)c1ccc(OCCCNC(C)(C)C)cc1 |
| 0.093 | 16.4 |  |  |  | COc1cc(CCN(C)CCCOc2ccc(S(=O)(=O)c3c(C(C)C)c4ccccc4n3C)cc2)cc(OC)c1 |
| 2.2 | 37.5 |  |  |  | COc1ccc(CCN(C)CCCOc2ccc(S(=O)(=O)c3[nH]c4ccccc4c3C(C)C)cc2)cc1OC |
|  |  |  |  | 59 | COc1ccc([C@@H]2Sc3ccccc3N(CCN(C)C)C(=O)[C@@H]2OC(C)=O)cc1 [DILTIAZEM] |
|  | 168 |  |  |  | CC(C)c1nn2ccccc2c1S(=O)(=O)c1ccc(OCCCNC(C)(C)C)cc1 |
| 1.6 | 17.1 |  |  |  | COc1ccc(CCNCCCOc2ccc(S(=O)(=O)c3c(C(C)C)oc4ccccc34)cc2)cc1OC |
| 38 |  |  |  |  | COc1ccc(CCN(C)CCCC(C#N)(c2ccc(OC)c(OC)c2)C(C)C)cc1OC (stereo unspecified) |
| 13.1 | 84.2 |  |  |  | COc1ccc(CCN(C)CCCOc2ccc(S(=O)(=O)c3cc4ccccc4nc3C(C)C)cc2)cc1OC |
| 5.2 | 50.8 |  |  |  | CCCc1oc2ccccc2c1S(=O)(=O)c1ccc(OCCCN(C)CCc2ccc(OC)c(OC)c2)cc1 |
| 2.6 | 18.8 |  |  |  | COc1ccc(CCN(C)CCCOc2ccc(S(=O)(=O)c3c(C(C)C)nn4ccccc34)cc2)cc1OC |
| 12 | 32.9 |  |  |  | CC(C)c1cc2ccccn2c1S(=O)(=O)c1ccc(OCCCNC(C)(C)C)cc1 |

| Compound | IC50 [1] [nM] | IC50 [2] [nM] | inhibition [3] [%] | Stimulation [4] [%] | IC50 [5] [nM] |
| --- | --- | --- | --- | --- | --- |
| COC(=O)C1=C(C)NC(C)=C(C(=O)OC)C1c1ccccc1[N+](=O)[O-] [NIFEDIPINE] | 2.5 |  |  |  |  |
